The structures appear in SMILES notation. Converted amounts (≈) assume the structure as drawn. Bounds are passed on as bounds.

In general, MIC refers to the lowest concentration that inhibits growth of the organism.

The test system of data set [1] is Mycobacterium tuberculosis. The data set can be described thus: Antitubercular activity against Mycobacterium tuberculosis H37Rv ATCC 27294 after 28 days by two-fold serial dilution method. The class given is functional. The settings on record: for MIC: Mycobacterium tuberculosis, H37Rv ATCC 27294, 672 h. A digest of the protocol:
(§1)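 NCCLS-recommended agar dilution run in triplicate against H37Rv ATCC 27294. Two-fold dilutions (50.0 to 0.4 µg/mL) in Middlebrook 7H11 agar with OADC. Inoculum came from fresh 7H11/OADC slants, adjusted to 1 mg/mL wet weight in 0.05% Tween 80 saline and diluted 10^-2 (~10^7 cfu/mL). 5 µL was spotted per tube, incubated at 37 °C and read at 28 days as MIC.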

Data set [2] is described as follows: Cytotoxicity against mouse RAW264.7 cells at 50 ug/ml after 72 hrs by MTT assay. Type of data set: cell-based. The settings on record: read-out: INH. A general note: Tetrazolium assays rely on reduction of a dye to a coloured formazan, in cell work by metabolically active cells.
Data set [3] is described as follows: Therapeutic index, ratio of cytotoxicity against mouse RAW264.7 cells to antitubercular activity against Mycobacterium tuberculosis H37Rv ATCC 27294. Type of data set: cell-based. Particulars: read-out: TI.
Data set [4] concerns Mycobacterium tuberculosis. The data set can be described thus: Antitubercular activity against Mycobacterium tuberculosis […] by microplate Alamar blue assay. Type of data set: functional.
For data set [5], the system named is Mycobacterium tuberculosis. The data set can be described thus: Antitubercular activity against Mycobacterium tuberculosis clinical isolate by BACTEC 460 TB method. The class given is functional.
Data set [6] concerns Mycobacterium tuberculosis. The data set can be described thus: Antitubercular activity against Mycobacterium tuberculosis. Type of data set: functional. The method in brief:
as §1

As to `O=C(c1nc2cc(C(F)(F)F)ccc2s1)N1CCN(c2ccncc2)CC1`, in data set [1], the “-logMIC” value was 5.1 and the MIC is 7.96 µM (≈ 3.12 µg/mL). Besides, in data set [2], the cytotoxicity at 72 h, 50 ug/ml came out at 17.5%.

Turning to `O=C(c1nc2ccccc2s1)N1CCN(c2cnccn2)CC1`, in data set [1], the “-logMIC” value is recorded as 4.72 and the MIC was 19.2 µM (≈ 6.25 µg/mL). Further, in data set [2], the cytotoxicity at 72 h, 50 ug/ml was found to be 65.3%.

Take `COc1ccccc1N1CCN(C(=O)c2nc3ccccc3s2)CC1`: in data set [1], the “-logMIC” value was 5.05 and the MIC turned out to be 8.84 µM (≈ 3.12 µg/mL). Moreover, the cytotoxicity at 72 h, 50 ug/ml in data set [2] was 53.4%.

Take `O=C(c1nc2cc(C(F)(F)F)ccc2s1)N1CCCCC1`: the MIC in data set [1] is 39.8 µM (≈ 12.5 µg/mL).

The compound `COc1ccccc1N1CCN(C(=O)c2nc3cc(C(F)(F)F)ccc3s2)CC1` had an MIC in data set [1] of 59.3 µM (≈ 25 µg/mL).

In data set [1], `CCOC(=O)c1nc2ccccc2s1` came in with an MIC of 121 µM (≈ 25 µg/mL).

The compound `O=C(c1nc2ccccc2s1)N1CCOCC1` gave an MIC in data set [1] of 6.28 µM (≈ 1.56 µg/mL). For the same compound, in data set [2], the cytotoxicity at 72 h, 50 ug/ml was 36.2%.

`CO[C@H]1/C=C/O[C@@]2(C)Oc3c(C)c(O)c4c(O)c(c(/C=N/N5CCN(C)CC5)c(O)c4c3C2=O)NC(=O)/C(C)=C\C=C\[C@H](C)[C@H](O)[C@@H](C)[C@@H](O)[C@@H](C)[C@H](OC(C)=O)[C@@H]1C` [RIFAMPIN] gave a minimum inhibitory concentration (MIC) in data set [1] of 0.24 µM (≈ 0.198 µg/mL).

Turning to `NNC(=O)c1ccncc1` [ISONIAZID], inhibition of growth in data set [1] (MIC) required 0.72 µM (≈ 0.0987 µg/mL).

As to `O=C(c1nc2ccccc2s1)N1CCN(c2ccncc2)CC1`, in data set [1], the “-logMIC” value worked out at 5.02 and it took 9.63 µM (≈ 3.12 µg/mL) to inhibit growth (MIC). Besides, the cytotoxicity at 72 h, 50 ug/ml in data set [2] was 62%.

As to `NC(=O)c1cnccn1` [PYRAZINAMIDE], in data set [1], inhibition of growth (MIC) required 50.8 µM (≈ 6.25 µg/mL).

Compound `O=C(c1nc2cc(C(F)(F)F)ccc2s1)N1CCN(c2ccccc2)CC1` had an MIC in data set [1] of 31.9 µM (≈ 12.5 µg/mL).

As to `O=C(c1nc2ccccc2s1)N1CCN(c2ccccc2)CC1`, in data set [1], the “-logMIC” value was 5.32 and the MIC is 4.82 µM (≈ 1.56 µg/mL). Besides, the cytotoxicity at 72 h, 50 ug/ml in data set [2] came out at 67.2%.

`CCOC(=O)c1nc2cc(C(F)(F)F)ccc2s1` gave an MIC in data set [1] of 22.7 µM (≈ 6.25 µg/mL). Moreover, the cytotoxicity at 72 h, 50 ug/ml in data set [2] was determined as 29.1%.

As for `CC(=O)c1ccc(N2CCN(C(=O)c3nc4cc(C(F)(F)F)ccc4s3)CC2)cc1`, in data set [1], the “-logMIC” value was determined as 4.84 and the lowest concentration to inhibit growth (MIC) was 14.4 µM (≈ 6.25 µg/mL). Also, the cytotoxicity at 72 h, 50 ug/ml in data set [2] is 30.6%.

For the compound `O=C(c1nc2cc(Cl)ccc2s1)N1CCN(c2ccncc2)CC1`, in data set [1], the “-logMIC” value came to 4.46 and the MIC stood at 34.8 µM (≈ 12.5 µg/mL).

In turn, `O=C(c1nc2cc(Cl)ccc2s1)N1CCOCC1` gave an MIC in data set [1] of 22.1 µM (≈ 6.25 µg/mL). For the same compound, the cytotoxicity at 72 h, 50 ug/ml in data set [2] worked out at 26.1%.

Consider `CN1CCN(C(=O)c2nc3cc(Cl)ccc3s2)CC1`, for which the minimum inhibitory concentration (MIC) in data set [1] came out at 84.5 µM (≈ 25 µg/mL).

The compound `O=C(c1nc2cc(C(F)(F)F)ccc2s1)N1CCN(C(c2ccccc2)c2ccccc2)CC1` showed a minimal inhibitory concentration (MIC) in data set [1] of 51.9 µM (≈ 25 µg/mL).

With `CC(=O)N1CCN(C(=O)c2nc3cc(C(F)(F)F)ccc3s2)CC1`, in data set [1], the “-logMIC” value came out at 5.36 and the MIC is 4.37 µM (≈ 1.56 µg/mL). The cytotoxicity at 72 h, 50 ug/ml in data set [2] turned out to be 20.2%.

Consider `COc1ccc(N2CCN(C(=O)c3nc4cc(Cl)ccc4s3)CC2)cc1`, for which, in data set [1], the “-logMIC” value was determined as 5.09 and inhibition of growth (MIC) required 8.06 µM (≈ 3.13 µg/mL). The cytotoxicity at 72 h, 50 ug/ml in data set [2] came out at 42.8%.

Turning to `CC(=O)N1CCN(C(=O)c2nc3ccccc3s2)CC1`, in data set [1], the “-logMIC” value is 5.27 and the MIC was 5.39 µM (≈ 1.56 µg/mL). In data set [2], the cytotoxicity at 72 h, 50 ug/ml is 48.8%.

As to `CN1CCN(C(=O)c2nc3ccccc3s2)CC1`, in data set [1], the “-logMIC” value stood at 4.92 and the MIC was 12 µM (≈ 3.13 µg/mL). Also, the cytotoxicity at 72 h, 50 ug/ml in data set [2] turned out to be 52.1%.

For the compound `O=C(c1nc2cc(Cl)ccc2s1)N1CCN(c2ccccc2)CC1`, in data set [1], the “-logMIC” value was 4.76 and it took 17.5 µM (≈ 6.25 µg/mL) to inhibit growth (MIC). For the same compound, the cytotoxicity at 72 h, 50 ug/ml in data set [2] came out at 41.2%.

Compound `CC[C@@H](CO)NCCN[C@@H](CC)CO` [ETHAMBUTOL] showed an MIC in data set [1] of 7.64 µM (≈ 1.56 µg/mL).

The compound `O=C(c1nc2cc(Cl)ccc2s1)N1CCSCC1` registered an MIC in data set [1] of 20.9 µM (≈ 6.25 µg/mL). For the same compound, the cytotoxicity at 72 h, 50 ug/ml in data set [2] worked out at 62.5%.

As to `O=C(c1nc2cc(C(F)(F)F)ccc2s1)N1CCOCC1`, 2.47 µM (≈ 0.781 µg/mL) was the least that counted as inhibitory in data set [1] (MIC). Also, the cytotoxicity at 72 h, 50 ug/ml in data set [2] worked out at 24.6%. The selectivity ratio in data set [3] was above 60.

For `O=C(c1nc2ccccc2s1)N1CCN(C(c2ccccc2)c2ccccc2)CC1`, in data set [1], the “-logMIC” value was found to be 5.72 and the MIC was found to be 1.89 µM (≈ 0.782 µg/mL). For the same compound, the cytotoxicity at 72 h, 50 ug/ml in data set [2] came out at 60.7%.

In turn, `O=C(c1nc2cc(Cl)ccc2s1)N1CCCCC1` showed a minimum inhibitory concentration (MIC) in data set [1] of 44.5 µM (≈ 12.5 µg/mL).

With `CN1CCN(C(=O)c2nc3cc(C(F)(F)F)ccc3s2)CC1`, in data set [1], the “-logMIC” value amounted to 4.72 and the MIC worked out at 19 µM (≈ 6.25 µg/mL). In data set [2], the cytotoxicity at 72 h, 50 ug/ml was 12.6%.

`CC(=O)N1CCN(C(=O)c2nc3cc(Cl)ccc3s2)CC1`: in data set [1], the “-logMIC” value was found to be 4.41 and the MIC worked out at 38.6 µM (≈ 12.5 µg/mL).

`CN1CCN(/N=C\c2cc(C(F)(F)F)nc3c(C(F)(F)F)cccc23)CC1` showed an MIC in data set [4] of 3.56 µg/mL (≈ 9.12 µM).

As for `O=C(c1nc2cc(Cl)ccc2s1)N1CCN(c2cnccn2)CC1`, in data set [1], the “-logMIC” value amounted to 4.76 and inhibition of growth (MIC) required 17.4 µM (≈ 6.25 µg/mL). Moreover, in data set [2], the cytotoxicity at 72 h, 50 ug/ml came out at 54.9%.

`Cc1c(CN2CCN(C)CC2)cc(-c2ccc(Cl)cc2)n1-c1ccc(Cl)cc1` showed an MIC in data set [5] of 1.5 µg/mL (≈ 3.62 µM).

`O=C(c1nc2ccccc2s1)N1CCSCC1` showed an MIC in data set [1] of 94.6 µM (≈ 25 µg/mL).

On to `COc1ccc(N2CCN(C(=O)c3nc4ccccc4s3)CC2)cc1`, for which, in data set [1], the “-logMIC” value was 4.45 and 35.4 µM (≈ 12.5 µg/mL) was the least that counted as inhibitory (MIC).

`CC(=O)c1ccc(N2CCN(C(=O)c3nc4cc(Cl)ccc4s3)CC2)cc1`: in data set [1], the “-logMIC” value stood at 5.41 and the MIC was 3.9 µM (≈ 1.56 µg/mL). Also, the cytotoxicity at 72 h, 50 ug/ml in data set [2] is 30.8%.

`CCOC(=O)c1nc2cc(Cl)ccc2s1` came in with an MIC in data set [1] of 12.9 µM (≈ 3.13 µg/mL). The cytotoxicity at 72 h, 50 ug/ml in data set [2] came to 37.4%.

Regarding `COc1ccc(N2CCN(C(=O)c3nc4cc(C(F)(F)F)ccc4s3)CC2)cc1`, in data set [1], the “-logMIC” value was found to be 5.13 and the lowest concentration to inhibit growth (MIC) was 7.42 µM (≈ 3.13 µg/mL). In addition, in data set [2], the cytotoxicity at 72 h, 50 ug/ml amounted to 19.4%.

As for `O=C(c1nc2cc(Cl)ccc2s1)N1CCN(C(c2ccccc2)c2ccccc2)CC1`, in data set [1], the “-logMIC” value is 5.76 and the MIC was determined as 1.74 µM (≈ 0.78 µg/mL). Further, the cytotoxicity at 72 h, 50 ug/ml in data set [2] turned out to be 52.9%.

In the case of `COc1ccccc1N1CCN(C(=O)c2nc3cc(Cl)ccc3s2)CC1`, in data set [1], the “-logMIC” value is 5.09 and the MIC turned out to be 8.06 µM (≈ 3.13 µg/mL). For the same compound, the cytotoxicity at 72 h, 50 ug/ml in data set [2] was found to be 63.4%.

As for `O=C(c1nc2ccccc2s1)N1CCCCC1`, the minimum inhibitory concentration (MIC) in data set [1] was 101 µM (≈ 25 µg/mL).

Turning to `CC(=O)c1ccc(N2CCN(C(=O)c3nc4ccccc4s3)CC2)cc1`, in data set [1], the “-logMIC” value was determined as 5.37 and inhibition of growth (MIC) required 4.27 µM (≈ 1.56 µg/mL). For the same compound, in data set [2], the cytotoxicity at 72 h, 50 ug/ml was found to be 62.3%.

For the compound `O=C(c1nc2cc(C(F)(F)F)ccc2s1)N1CCN(c2cnccn2)CC1`, in data set [1], the “-logMIC” value is recorded as 5.1 and the MIC stood at 7.94 µM (≈ 3.12 µg/mL). Moreover, the cytotoxicity at 72 h, 50 ug/ml in data set [2] was found to be 28.1%.

In turn, `CC(C)C(NC(=O)OCC1c2ccccc2-c2ccccc21)C(=O)O/N=C1\c2ccccc2-c2c1c(N1CCN(c3ccccn3)CC1)nc1ccc(Br)cc21` (stereo not drawn) had an MIC in data set [6] of 1.47 µg/mL (≈ 1.82 µM).

Turning to `O=C(c1nc2cc(C(F)(F)F)ccc2s1)N1CCSCC1`, inhibition of growth in data set [1] (MIC) required 2.35 µM (≈ 0.781 µg/mL). Besides, in data set [2], the cytotoxicity at 72 h, 50 ug/ml amounted to 18.1%. Moreover, the selectivity ratio in data set [3] was above 60.

The values above are taken from ChEMBL document CHEMBL3797184, “Benzo[d]thiazol-2-yl(piperazin-1-yl)methanones as new anti-mycobacterial chemotypes: Design, synthesis, biological evaluation and 3D-QSAR studies” (Eur J Med Chem, 2016).
